Compound activity: PubChem BioAssay, Broad Institute
INS-1E ATP HTS: protection of INS-1E cells from cytokine death, primary screen, ATP luminescence, single point; protection from cytokine-induced ATP loss, % at 10 µM; 20,000 tested, 0.1% active; AID 488910, 2010; INS-1E cytokine-induced death, 48 h; normalised: neutral wells 0, positive control 100;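 active means mean replicate protection from cytokine-induced ATP loss at least 50% and at least 75% of replicates each reaching 50%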
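Test system: INS-1E rat cells | Quantity: 8000 cells per well | Medium: Phenol-red-free RPMI with 5% fetal bovine serum | Reagent: Cytokine cocktail of IFN-γ, TNF-α and IL-1β | Doses: One compound concentration, pin transfer | Timing: 48 h co-treatment, 10 min post-lysis read | Technique: Luminescent ATP assay (CellTiter-Glo)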
A1 apoptosis 2: A1 inhibitors via caspase activation, primary screen, cell-based, luminescence, HTS, two replicates | MEF A1-2A-BIM cells, caspase-Glo luminescence, 3 h; percent of clofoctol response, DMSO zero | AID 2465, 2010 | 24,000 tested, under 10 active | caspase activation, % (no concentration beside the values); in the data active means caspase activation above about 5.9%
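Evaluation: Caspase-3/7 activity from luminescence increase | Assay system: A1-2A-BIM mouse embryonic fibroblasts | Quantity: 2500 MEF cells/well | Medium: RPMI-1640 plus 10% FBS | Detection: Caspase-Glo 3/7 luminescence, 1 h at room temperature | Dosing: 50 nL compound per well, pinned | Timing: Cells settled overnight, compound exposure 3 h at 37 °C, 5% CO2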
T cruzi HTS: inhibitors of intracellular Trypanosoma cruzi, primary screen, cell-based, plate reader, single point, set 2. intracellular Trypanosoma cruzi in host cells. activity score (inhibition), % at 5.01 µM. AID 651903, 2012. 22,000 tested, 4.9% active; in the data active means activity score above about 55%;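 further: parasites and compound incubated about four days before reading; 0% = median of neutral control wells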
Active calls of the source: *; x = not tested or not shown. The entries come from a sample that favours hits as a whole.

SMILES	INS-1E ATP HTS	A1 apoptosis 2	T cruzi HTS
COc1ccc(S(=O)(=O)N(C)C[C@@H]2Oc3c(NC(=O)Nc4cccc5ccccc45)cccc3C(=O)N([C@@H](C)CO)C[C@H]2C)cc1	81.2*	0.5	8.7
C[C@@H]1CN([C@H](C)CO)C(=O)c2cccc(NC(=O)c3nc4ccccc4s3)c2O[C@H]1CN(C)Cc1ccc(-c2ccccc2)cc1	-20.4	-1.5	46.5
C[C@H](CO)N1C[C@H](C)[C@@H](CN(C)Cc2ccccc2)OCCCC[C@H](C)Oc2ccc(NC(=O)CCC(F)(F)F)cc2C1=O	x	-0.6	x
COc1ccc(S(=O)(=O)Nc2ccc3c(c2)CC(=O)N([C@H](C)CO)C[C@@H](C)[C@@H](CN(C)S(=O)(=O)c2ccccc2)O3)cc1	7.1	0.6	74.2*
COc1ccc(NC(=O)N(C)C[C@H]2Oc3c(NS(=O)(=O)c4ccc(F)cc4)cccc3C(=O)N([C@@H](C)CO)C[C@H]2C)cc1	0.9	-0.9	64.2*
NC(=O)NCC#Cc1ccc2c(c1)[C@]1(C(=O)N2)[C@H](c2ccc(OCCO)cc2)N2[C@H](c3ccccc3)[C@H](c3ccccc3)OC(=O)[C@H]2[C@@H]1C(=O)Nc1nc2ccccc2s1	x	-0.7	x
COc1ccc(S(=O)(=O)N(C)C[C@@H]2Oc3ccc(NS(=O)(=O)c4ccccc4)cc3CC(=O)N([C@H](C)CO)C[C@H]2C)cc1	10.5	1.0	-14.6
COc1ccc(S(=O)(=O)N(C)C[C@H]2OCCCC[C@H](C)Oc3ccc(NC(=O)Nc4ccc(C(F)(F)F)cc4)cc3C(=O)N([C@H](C)CO)C[C@H]2C)cc1	x	0.1	x
COc1ccc(CN(C)C[C@@H]2Oc3c(NC(=O)CCCCCC(=O)Nc4ccccc4N)cccc3C(=O)N([C@H](C)CO)C[C@H]2C)cc1	x	0.9	x
O=C1O[C@@H](c2ccccc2)[C@@H](c2ccccc2)N2[C@@H](c3ccc(OCCO)cc3)[C@]3(C(=O)Nc4ccc(C#CCCO)cc43)[C@@H](C(=O)NC[C@H](O)c3ccccc3)[C@H]12	x	0.4	x
C[C@@H]1CN([C@@H](C)CO)C(=O)Cc2cc(NC(=O)Nc3ccc4c(c3)OCO4)ccc2O[C@@H]1CN(C)Cc1ccc(C(=O)Nc2ccccc2N)cc1	-14.9	-0.1	66.5*
C[C@@H]1CN([C@H](C)CO)C(=O)c2cccc(NC(=O)c3cnccn3)c2O[C@H]1CN(C)Cc1ccc(C(F)(F)F)cc1	-3.6	-0.2	-2.8
O=C(NO)c1ccc(C(=O)N/N=C/c2cccc(Oc3ccccc3)c2)cc1	5.4	-0.8	3.0
C[C@@H]1CN([C@H](C)CO)C(=O)Cc2cc(NC(=O)CCCCCC(=O)Nc3ccccc3N)ccc2O[C@@H]1CN(C)C(=O)Nc1cccc2ccccc12	9.7	0.5	-36.6
C[C@H](CO)N1C[C@H](C)[C@@H](CN(C)Cc2ccc(C(=O)Nc3ccccc3N)cc2)Oc2ccc(N(C)C)cc2CC1=O	x	-0.8	x
C[C@H]1CN([C@@H](C)CO)C(=O)Cc2cc(NC(=O)Cc3ccccc3)ccc2O[C@@H]1CN(C)Cc1ccc2c(c1)OCO2	-3.9	0.5	57.4*
C[C@@H]1CN([C@H](C)CO)C(=O)Cc2cc(NS(=O)(=O)c3ccc(Cl)cc3)ccc2O[C@H]1CN(C)Cc1ccc(Cl)c(Cl)c1	5.1	x	65.4*
C[C@@H]1CN([C@@H](C)CO)C(=O)Cc2cc(NC(=O)Nc3ccc(C(F)(F)F)cc3)ccc2O[C@@H]1CN(C)S(=O)(=O)c1ccc(F)cc1	-4.3	x	81.5*
C[C@@H]1CN([C@@H](C)CO)C(=O)c2cc(N(C)C)ccc2O[C@@H]1CN(C)Cc1ccc(C(=O)Nc2ccccc2N)cc1	28.0	x	61.2*
C=CCC/C=N/NC(=O)CCCCCCC(=O)O	0.0	-0.4	-7.3
C[C@@H]1CN([C@H](C)CO)C(=O)c2cccc(NC(=O)CCCCCC(=O)Nc3ccccc3N)c2O[C@@H]1CN(C)Cc1ccc(C(F)(F)F)cc1	13.2	-0.1	54.0
O=C(CCCCCCC(=O)Nc1ccccc1O)N/N=C/c1ccc(F)c(Oc2ccccc2)c1	-2.9	0.1	18.7
C[C@H](CO)N1C[C@H](C)[C@H](CN(C)S(=O)(=O)c2ccccc2)OCCCC[C@H](C)Oc2ccc(NC(=O)Nc3ccc(C(F)(F)F)cc3)cc2C1=O	x	-0.5	x
O=C(N/N=C/c1cccnc1Cl)c1ccccn1	-0.3	-6.8	-7.8
Cc1ccc(S(=O)(=O)N(C)C[C@@H]2Oc3ccc(NC(=O)c4ccncc4)cc3C(=O)N([C@H](C)CO)C[C@H]2C)cc1	1.6	x	-13.7
SMILES	INS-1E ATP HTS	A1 apoptosis 2	T cruzi HTS
Cc1noc(C)c1S(=O)(=O)N(C)C[C@@H]1OCCCC[C@H](C)Oc2ccc(NC(=O)Nc3ccc(C(F)(F)F)cc3)cc2C(=O)N([C@H](C)CO)C[C@H]1C	x	0.1	x
C[C@@H]1CN([C@@H](C)CO)C(=O)c2cccc(NC(=O)Nc3ccc4c(c3)OCO4)c2O[C@H]1CN(C)Cc1ccc(Oc2ccccc2)cc1	-48.5	-0.9	70.1*
C[C@@H]1CN([C@@H](C)CO)C(=O)Cc2cc(NC(=O)CCC(F)(F)F)ccc2O[C@H]1CN(C)Cc1ccc(-c2ccccc2)cc1	x	1.5	x
CC(C)NC(=O)Nc1ccc2c(c1)CC(=O)N([C@@H](C)CO)C[C@@H](C)[C@@H](CN(C)Cc1ccc(C(=O)Nc3ccccc3N)cc1)O2	-23.2	x	40.3
C[C@H](CO)N1C[C@H](C)[C@@H](CN(C)Cc2ccc(C(=O)Nc3ccccc3N)cc2)Oc2c(NC(=O)c3nc4ccccc4s3)cccc2C1=O	1.8	0.0	70.9*
C[C@H]1CN([C@@H](C)CO)C(=O)Cc2cc(NS(=O)(=O)c3ccc(Cl)cc3)ccc2O[C@H]1CN(C)S(=O)(=O)c1ccccc1	6.8	x	-2.4
O=C(CCCCCC(=O)N/N=C/c1ccc(OCCO)cc1)NO	x	0.7	x
C[C@H]1CN([C@@H](C)CO)C(=O)Cc2cc(NC(=O)CCC(F)(F)F)ccc2O[C@@H]1CN(C)Cc1ccc(-c2ccccc2)cc1	-52.8	x	60.0*
COc1ccc(S(=O)(=O)N(C)C[C@H]2Oc3ccc(NS(=O)(=O)c4ccc(C)cc4)cc3CC(=O)N([C@H](C)CO)C[C@H]2C)cc1	6.6	0.8	64.4*
C[C@H](CO)N1C[C@H](C)[C@H](CN(C)Cc2ccc(Cl)c(Cl)c2)Oc2ccc(NC(=O)Nc3ccc4c(c3)OCO4)cc2CC1=O	-27.6	0.3	80.0*
O=C(N/N=C\c1cc(Br)ccc1O)c1ccccc1O	-129.1	x	47.5
Cc1c(NC(=O)/C(C#N)=C/c2cccc([N+](=O)[O-])c2)c(=O)n(-c2ccccc2)n1C	x	0.3	x
C[C@@H]1CN([C@H](C)CO)C(=O)Cc2cc(NS(=O)(=O)c3ccc(Cl)cc3)ccc2O[C@@H]1CN(C)Cc1ccncc1	-0.3	0.5	76.4*
Cc1ccc(S(=O)(=O)Nc2ccc3c(c2)CC(=O)N([C@H](C)CO)C[C@H](C)[C@H](CN(C)S(=O)(=O)c2ccccc2)O3)cc1	5.3	0.4	-7.1
Cc1noc(C)c1S(=O)(=O)Nc1ccc2c(c1)C(=O)N([C@@H](C)CO)C[C@H](C)[C@@H](CN(C)Cc1ccc(Cl)c(Cl)c1)O2	-15.3	0.6	66.2*
C[C@H]1CN([C@@H](C)CO)C(=O)Cc2cc(NS(=O)(=O)c3ccccc3)ccc2O[C@H]1CN(C)Cc1ccc(Cl)c(Cl)c1	-28.9	-0.5	24.7
O=C(O)CCCCCC(=O)N/N=C/c1cn(S(=O)(=O)c2ccccc2)c2ccccc12	8.2	0.1	9.1
C[C@@H]1CCCCO[C@H](CN(C)C(=O)Nc2cccc3ccccc23)[C@@H](C)CN([C@H](C)CO)C(=O)c2cc(NS(=O)(=O)c3ccc(Cl)cc3)ccc2O1	-1.6	0.1	66.2*
O=C(NO)c1cccc(C(=O)N/N=C/c2ccc(F)c(Oc3ccccc3)c2)c1	5.7	x	-37.4
